Source: publication PMC11339821 (ACS Omega, 2024)
“And” between values parts separate entries of the source, which are not always exact repeats. Equal entries are not always repeated.

How the values were obtained:
Type in all cases: in vivo, Swiss albino mice
[1] = system: spatial memory of scopolamine-treated AD mice; assay: Morris water-maze test in scopolamine-treated mice; conditions: for spatial memory (probe test, fifth day): after platform removal, vs scopolamine group; for number of entries in the arm: intranasal 0.5 mg/kg bw; for time to find the hidden acrylic platform: intranasal 0.5 mg/kg bw (EGCG-AA-TRANS 0.25 mg/kg bw each)
Method in brief: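 Mice (30 ± 5 g; n = 5/group) were dosed intranasally for 6 days with free or transferosome-loaded test compound at 0.5 mg/kg bw, or 0.25 mg/kg bw of each in the combination. On day 7, scopolamine 0.5 mg/kg bw was given 30 min before trials. Pool 160 cm wide, water 26 cm deep, 22 ± 1 °C; run over 5 days. Quadrant time, arm entries and platform latency recorded; one-way ANOVA with Newman–Keuls.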

[2] = system: NO levels; assay: NO; conditions: hippocampus tissue homogenate
Method in brief: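 Hippocampus came from mice dosed intranasally for 6 days and challenged with scopolamine (n = 5). Tissue was homogenised in KCl buffer pH 8.0 with protease and phosphatase inhibitors, then spun at 10,000 g for 25 min at 4 °C. The 10% homogenate was mixed with ammonium chloride and Griess reagent, held 37 °C for 90 min, read at 540 nm. Sodium nitrite standards […]; nitrite in μM/mL; one-way ANOVA with Newman–Keuls.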

[3] = Organ distribution and brain pharmacokinetic study; conditions: brain
[4] = Swiss albino, mouse, inhaled or intranasal, 0.5 mg/kg

AUC(0-t) [3, 4] [ng·h/mL] | Cmax [3, 4] [ng/mL] | MRT last [3, 4] [h] | Tmax [3, 4] [h] | Cmax ([3]; mice) [ng/mL] | MRT0–24 ([3]; mice) | Tmax ([3]; mice) [h] | Compound | spatial memory (probe test, fifth day) [1] | number of entries in the arm [1] | time to find the hidden acrylic platform [1] [s] | NO levels [2]
1061 ± 0.654 | 855.03 ± 0.654 | 1.98 ± 0.121 | 2.12 ± 0.871 |  |  |  | O=C1O[C@H]([C@@H](O)CO)C(O)=C1O [AA, ascorbic acid] | improved spatial memory | 15 times | 38 | significant decrease in NO levels
 |  |  |  |  |  |  | CN1[C@@H]2C[C@@H](OC(=O)[C@H](CO)c3ccccc3)C[C@H]1[C@@H]1O[C@@H]12 [scopolamine, Scopolamine] | significantly reduced their spatial memory | about 12 times | 84 | significantly higher
 |  |  |  | 0.78607 ± 0.000784 | 1.4 ± 0.985 h and 1.412 ± 0.985 h | 1.101 ± 2.871 | Epigallocatechin-3-gallate [EGCG] | improved spatial memory | 14 times | 42 | significant decrease in NO levels
